# Data published in ChEMBL document CHEMBL1153712, “Design, synthesis and bioactivity of catechin/epicatechin and 2-azetidinone derived chimeric molecules” (2009).
# The source made the active and inactive calls. The rule behind the calls is not given here.
# System: Escherichia coli
# Experiment: Antibacterial activity against Escherichia coli at 1 mmol after 48 hrs by disk diffusion assay
# Format: functional
# How it was run: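 Disc diffusion on agar. A colony was grown in nutrient broth for 2.5 h and spread over dried plates. Sterile 6 mm paper discs carried 1 mmol of compound. Plates were held at 37 °C and read at 48 h for inhibition-zone diameter. Controls were ampicillin (standard) and a DMSO-only disc.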
SMILES,diameter of the inhibition zone (DIZ) [mm],Activity
O=C1[C@@H](CCn2cc(CO[C@H]3Cc4c(O)cc(O)cc4O[C@@H]3c3ccc(O)c(O)c3)nn2)[C@@H](c2ccccc2)N1c1ccccc1 (mixture of isomers),9,–
[N-]=[N+]=NCC[C@@H]1C(=O)N(c2ccccc2)[C@@H]1c1ccccc1,–,inactive
O=C1[C@@H](CCn2cc(CO[C@@H]3Cc4c(O)cc(O)cc4O[C@@H]3c3ccc(O)c(O)c3)nn2)[C@@H](c2ccccc2)N1c1ccccc1 (mixture of isomers),9,–
COc1ccc([C@@H]2[C@H](CCn3cc(CO[C@H]4Cc5c(O)cc(O)cc5O[C@@H]4c4ccc(O)c(O)c4)nn3)C(=O)N2c2ccccc2)cc1 (mixture of isomers),6,–
COc1ccc([C@@H]2[C@H](CCO)C(=O)N2c2ccccc2)cc1,–,inactive
COc1ccc([C@@H]2[C@H](CCN=[N+]=[N-])C(=O)N2c2ccccc2)cc1,–,inactive
O=C1[C@@H](CCO)[C@@H](c2ccccc2)N1c1ccccc1,–,inactive
COc1ccc([C@@H]2[C@H](CCn3cc(CO[C@@H]4Cc5c(O)cc(O)cc5O[C@@H]4c4ccc(O)c(O)c4)nn3)C(=O)N2c2ccccc2)cc1 (mixture of isomers),6,–

# Target: T1, Ribonuclease pancreatic (Bos taurus) (UniProt P61823)
# T1 sequence (whole entry): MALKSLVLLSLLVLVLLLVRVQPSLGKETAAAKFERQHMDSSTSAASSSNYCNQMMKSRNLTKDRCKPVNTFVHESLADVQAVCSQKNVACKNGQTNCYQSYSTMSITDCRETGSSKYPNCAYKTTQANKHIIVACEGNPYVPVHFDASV
# Experiment: Inhibition of bovine pancreatic RNase A assessed as degradation of 18s rRNA after 1 hr by agarose gel based assay
# How it was run: (§1)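 Qualitative agarose-gel assay. RNase A was preincubated with compounds for 1 h at 37 °C. RNA substrate was then added and digested for 15 minutes. Samples were mixed with 40% sucrose and 0.25% bromophenol blue in 1× TAE and run on a 1.1% agarose gel. Degradation of 28S and 18S rRNA bands was scored.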
row,"Inhibition (qualitative, active/not active)",SMILES
1,Active,O=C1[C@@H](CCn2cc(CO[C@H]3Cc4c(O)cc(O)cc4O[C@@H]3c3ccc(O)c(O)c3)nn2)[C@@H](c2ccccc2)N1c1ccccc1 (mixture of isomers)
2,Active,O=C1[C@@H](CCn2cc(CO[C@@H]3Cc4c(O)cc(O)cc4O[C@@H]3c3ccc(O)c(O)c3)nn2)[C@@H](c2ccccc2)N1c1ccccc1 (mixture of isomers)
3,Active,COc1ccc([C@@H]2[C@H](CCn3cc(CO[C@H]4Cc5c(O)cc(O)cc5O[C@@H]4c4ccc(O)c(O)c4)nn3)C(=O)N2c2ccccc2)cc1 (mixture of isomers)
4,Active,COc1ccc([C@@H]2[C@H](CCn3cc(CO[C@@H]4Cc5c(O)cc(O)cc5O[C@@H]4c4ccc(O)c(O)c4)nn3)C(=O)N2c2ccccc2)cc1 (mixture of isomers)

# The remaining lines, values behind:
row,SMILES,"Inhibition (qualitative, active/not active)"
1,Oc1cc(O)c2c(c1)O[C@H](c1ccc(O)c(O)c1)[C@@H](O)C2,inactive
2,Oc1cc(O)c2c(c1)O[C@H](c1ccc(O)c(O)c1)[C@H](O)C2,inactive

# Target: T1, Ribonuclease pancreatic (Bos taurus)
# Experiment: Inhibition of bovine pancreatic RNase A assessed as degradation of 28s rRNA after 1 hr by agarose gel based assay
# How it was run: as §1
row,inhibition,SMILES
1,inactive,O=C1[C@@H](CCn2cc(CO[C@H]3Cc4c(O)cc(O)cc4O[C@@H]3c3ccc(O)c(O)c3)nn2)[C@@H](c2ccccc2)N1c1ccccc1 (mixture of isomers)
2,inactive,O=C1[C@@H](CCn2cc(CO[C@@H]3Cc4c(O)cc(O)cc4O[C@@H]3c3ccc(O)c(O)c3)nn2)[C@@H](c2ccccc2)N1c1ccccc1 (mixture of isomers)
3,inactive,COc1ccc([C@@H]2[C@H](CCn3cc(CO[C@H]4Cc5c(O)cc(O)cc5O[C@@H]4c4ccc(O)c(O)c4)nn3)C(=O)N2c2ccccc2)cc1 (mixture of isomers)
4,inactive,COc1ccc([C@@H]2[C@H](CCn3cc(CO[C@@H]4Cc5c(O)cc(O)cc5O[C@@H]4c4ccc(O)c(O)c4)nn3)C(=O)N2c2ccccc2)cc1 (mixture of isomers)
